Measured values: PubChem BioAssay AID588761 (Johns Hopkins Ion Channel Center, 2011)
Calls of active or inactive are those of the source.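 How the source made its calls: active means peak block of the KCNQ2 potassium channel above 30% at any tested dose, with a fitted dose response curve; inactive means no channel block at any dose, or no curve.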

target: Potassium voltage-gated channel subfamily KQT member 2 (Rattus norvegicus) (UniProt O88943); test: KCNQ2 thallium flux blockade – cell-based, FluxOR thallium flux, CRC, selectivity assay for KCNK9 inhibitor project, SAR follow-up (AID 588761); details: KCNQ2-expressing cells; series mostly up to 30 µM
Sequence (O88943 whole entry, looked up): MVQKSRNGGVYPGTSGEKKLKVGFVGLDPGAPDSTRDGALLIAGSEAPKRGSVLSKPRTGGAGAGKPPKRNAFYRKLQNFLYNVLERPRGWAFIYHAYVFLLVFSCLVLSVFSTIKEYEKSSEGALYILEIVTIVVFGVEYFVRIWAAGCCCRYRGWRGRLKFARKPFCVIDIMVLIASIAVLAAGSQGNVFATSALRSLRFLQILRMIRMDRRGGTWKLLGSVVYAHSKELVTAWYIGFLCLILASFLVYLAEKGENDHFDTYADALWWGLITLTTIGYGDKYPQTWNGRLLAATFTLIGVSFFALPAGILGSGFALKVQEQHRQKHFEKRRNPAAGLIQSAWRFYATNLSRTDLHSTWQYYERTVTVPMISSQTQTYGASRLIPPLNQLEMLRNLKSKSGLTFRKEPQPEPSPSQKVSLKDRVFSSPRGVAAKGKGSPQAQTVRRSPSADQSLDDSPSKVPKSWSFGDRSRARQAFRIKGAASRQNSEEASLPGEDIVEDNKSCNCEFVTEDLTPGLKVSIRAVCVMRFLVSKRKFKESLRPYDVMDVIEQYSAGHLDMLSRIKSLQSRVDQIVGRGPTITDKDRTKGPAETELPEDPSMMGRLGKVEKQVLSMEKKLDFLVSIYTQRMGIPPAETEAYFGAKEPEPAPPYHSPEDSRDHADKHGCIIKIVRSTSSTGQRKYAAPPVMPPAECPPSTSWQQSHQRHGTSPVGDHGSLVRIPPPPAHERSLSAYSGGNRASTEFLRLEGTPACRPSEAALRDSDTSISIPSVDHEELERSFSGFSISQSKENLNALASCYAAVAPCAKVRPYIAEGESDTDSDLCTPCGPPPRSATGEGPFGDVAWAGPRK
Summary of the method: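 Repeats: ≥2 replicates | Test system: KCNQ2-expressing CHO cells | Detection: FluxOR thallium flux, kinetic imaging, 10 s baseline, 110 s post-stimulus | Probe or stimulus: Tl+/K+ stimulus (5x stock 7 mM Tl2SO4, 25 mM K2SO4) | Schedule: Dye 90 min RT, compound 20 min RT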

outcome, inactive:
Cc1cccc(C(=O)Nc2ccc(C(=O)Nc3ccccc3)cc2)c1
Cc1cccc(C(=O)Nc2cccc(C(=O)Nc3ccccc3)c2)c1
Cc1cccc(NC(=O)c2cccc(NC(=O)c3ccccc3)c2)c1
Cc1cccc(NC(=O)c2ccccc2NC(=O)c2ccccc2)c1
Cc1cccc(C(=O)Nc2ccccc2C(=O)Nc2ccccc2)c1
